ChEMBL document CHEMBL1154229 (Bioorg Med Chem Lett, 2009)

Legend:
[1] = target: T1, Bifunctional epoxide hydrolase 2 (Homo sapiens, UniProt P34913); test: Inhibition of human soluble epoxide hydrolase
T1 sequence (P34913 whole entry): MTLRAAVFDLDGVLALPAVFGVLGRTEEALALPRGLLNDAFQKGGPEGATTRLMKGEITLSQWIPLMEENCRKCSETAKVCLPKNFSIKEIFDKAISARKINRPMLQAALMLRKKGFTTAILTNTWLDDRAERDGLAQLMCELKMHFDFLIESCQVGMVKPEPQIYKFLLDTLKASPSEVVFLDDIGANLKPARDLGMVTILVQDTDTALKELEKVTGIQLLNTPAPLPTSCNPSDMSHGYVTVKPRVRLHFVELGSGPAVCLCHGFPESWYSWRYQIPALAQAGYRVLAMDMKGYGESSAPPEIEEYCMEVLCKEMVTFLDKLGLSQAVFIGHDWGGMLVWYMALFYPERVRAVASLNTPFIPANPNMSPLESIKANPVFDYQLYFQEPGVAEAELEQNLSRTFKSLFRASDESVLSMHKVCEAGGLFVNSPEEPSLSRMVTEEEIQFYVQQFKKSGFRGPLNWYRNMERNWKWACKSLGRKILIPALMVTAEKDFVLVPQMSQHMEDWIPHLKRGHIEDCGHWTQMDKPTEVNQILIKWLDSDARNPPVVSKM

[2] = target: T2, Bifunctional epoxide hydrolase 2 (Rattus norvegicus, UniProt P80299); test: Inhibition of rat soluble epoxide hydrolase
T2 sequence (P80299 whole entry): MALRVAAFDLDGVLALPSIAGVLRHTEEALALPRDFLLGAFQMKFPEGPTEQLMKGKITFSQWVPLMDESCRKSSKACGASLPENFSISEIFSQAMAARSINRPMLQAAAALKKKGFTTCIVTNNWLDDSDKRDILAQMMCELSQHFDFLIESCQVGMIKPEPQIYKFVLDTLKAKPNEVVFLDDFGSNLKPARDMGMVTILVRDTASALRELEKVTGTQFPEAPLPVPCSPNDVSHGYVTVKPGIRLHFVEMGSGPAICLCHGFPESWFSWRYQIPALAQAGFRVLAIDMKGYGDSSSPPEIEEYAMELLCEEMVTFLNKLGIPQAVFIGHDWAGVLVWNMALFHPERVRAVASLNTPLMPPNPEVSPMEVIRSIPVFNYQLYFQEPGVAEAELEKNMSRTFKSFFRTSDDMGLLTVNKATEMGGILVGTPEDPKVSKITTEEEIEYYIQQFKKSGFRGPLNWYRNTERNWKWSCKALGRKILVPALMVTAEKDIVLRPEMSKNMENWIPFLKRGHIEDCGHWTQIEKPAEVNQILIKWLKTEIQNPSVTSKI

[3] = target: T1, Bifunctional epoxide hydrolase 2; test: Inhibition of human soluble epoxide hydrolase in HEK293 cells assessed as DHET production; format: cell-based
Outline: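 Whole-cell 14,15-DHET production assay in HEK293 cells, run with or without 10% human serum. Values come from one or two experiments, each in triplicate, with repeats within 20%.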

Epoxide hydrolase 1 = target: T3, Epoxide hydrolase 1 (Homo sapiens, UniProt P07099); test: Inhibition of human microsomal epoxide hydrolase
T3 sequence (P07099 whole entry): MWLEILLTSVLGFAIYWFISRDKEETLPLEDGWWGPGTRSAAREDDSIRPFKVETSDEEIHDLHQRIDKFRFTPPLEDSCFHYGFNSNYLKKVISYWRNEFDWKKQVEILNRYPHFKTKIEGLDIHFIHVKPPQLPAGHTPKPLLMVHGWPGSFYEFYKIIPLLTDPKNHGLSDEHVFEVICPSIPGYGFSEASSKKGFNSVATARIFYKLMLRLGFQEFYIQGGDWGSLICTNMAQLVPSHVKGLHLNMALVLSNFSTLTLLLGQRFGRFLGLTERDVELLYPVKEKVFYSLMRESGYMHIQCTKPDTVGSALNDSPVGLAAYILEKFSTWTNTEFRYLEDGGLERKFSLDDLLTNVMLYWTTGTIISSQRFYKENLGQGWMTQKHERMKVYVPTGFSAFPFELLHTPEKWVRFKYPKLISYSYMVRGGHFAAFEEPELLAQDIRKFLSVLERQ
Outline: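 Human mEH used as the counterscreen enzyme. Values come from one or two experiments, each in triplicate, with repeats within 20%.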

Cytochrome P450 2C9 = Cytochrome P450 2C9 (Homo sapiens, UniProt P11712); test: Inhibition of CYP2C9; format: ADME
Cytochrome P450 2D6 = Cytochrome P450 2D6 (Homo sapiens, UniProt P10635); test: (§1) Inhibition of CYP2D6; format: ADME
Cytochrome P450 3A4 = Cytochrome P450 3A4 (Homo sapiens, UniProt P08684); test: Inhibition of CYP3A4; format: ADME
[4] = Inhibition of potassium channel IKr
[5] = target: Sodium channel protein type 5 subunit alpha (Homo sapiens, UniProt Q14524); test: Inhibition of Nav1.5 channel
L-type calcium channel = test: Inhibition of calcium channel diltiazem binding site
CYP2D6 = CYP2D6 (Homo sapiens, UniProt P10635); test: as §1; format: ADME
CYP2D6, sequence (P10635 whole entry): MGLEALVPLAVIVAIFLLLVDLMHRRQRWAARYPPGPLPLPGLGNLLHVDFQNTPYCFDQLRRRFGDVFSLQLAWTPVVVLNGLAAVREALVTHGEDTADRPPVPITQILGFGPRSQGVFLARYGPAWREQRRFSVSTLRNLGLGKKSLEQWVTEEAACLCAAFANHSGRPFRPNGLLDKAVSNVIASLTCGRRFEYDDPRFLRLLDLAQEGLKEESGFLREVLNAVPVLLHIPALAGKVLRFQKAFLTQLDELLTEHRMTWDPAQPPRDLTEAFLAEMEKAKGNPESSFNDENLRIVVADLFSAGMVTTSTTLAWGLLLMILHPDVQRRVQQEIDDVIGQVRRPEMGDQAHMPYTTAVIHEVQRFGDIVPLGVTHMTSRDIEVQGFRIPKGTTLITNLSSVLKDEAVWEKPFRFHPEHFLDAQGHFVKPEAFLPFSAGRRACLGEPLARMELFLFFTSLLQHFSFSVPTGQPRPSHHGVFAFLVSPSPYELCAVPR

Cytochrome P450 2D6, sequence (P10635 whole entry): as above
Cytochrome P450 3A4, sequence (P08684 whole entry): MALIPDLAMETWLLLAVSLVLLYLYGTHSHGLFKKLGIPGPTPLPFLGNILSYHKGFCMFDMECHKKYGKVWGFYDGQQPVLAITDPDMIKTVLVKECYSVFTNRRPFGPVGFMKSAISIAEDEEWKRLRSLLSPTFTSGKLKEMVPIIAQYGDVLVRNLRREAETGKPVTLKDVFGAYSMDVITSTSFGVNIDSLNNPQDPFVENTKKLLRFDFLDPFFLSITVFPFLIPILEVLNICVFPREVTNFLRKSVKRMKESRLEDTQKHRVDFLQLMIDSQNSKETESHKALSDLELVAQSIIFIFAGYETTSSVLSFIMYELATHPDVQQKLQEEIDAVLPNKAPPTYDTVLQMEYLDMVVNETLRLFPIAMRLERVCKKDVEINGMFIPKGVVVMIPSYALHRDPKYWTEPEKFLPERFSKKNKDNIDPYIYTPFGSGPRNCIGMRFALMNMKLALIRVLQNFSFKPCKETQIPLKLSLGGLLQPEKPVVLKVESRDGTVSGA
Sodium channel protein type 5 subunit alpha, sequence (Q14524 whole entry): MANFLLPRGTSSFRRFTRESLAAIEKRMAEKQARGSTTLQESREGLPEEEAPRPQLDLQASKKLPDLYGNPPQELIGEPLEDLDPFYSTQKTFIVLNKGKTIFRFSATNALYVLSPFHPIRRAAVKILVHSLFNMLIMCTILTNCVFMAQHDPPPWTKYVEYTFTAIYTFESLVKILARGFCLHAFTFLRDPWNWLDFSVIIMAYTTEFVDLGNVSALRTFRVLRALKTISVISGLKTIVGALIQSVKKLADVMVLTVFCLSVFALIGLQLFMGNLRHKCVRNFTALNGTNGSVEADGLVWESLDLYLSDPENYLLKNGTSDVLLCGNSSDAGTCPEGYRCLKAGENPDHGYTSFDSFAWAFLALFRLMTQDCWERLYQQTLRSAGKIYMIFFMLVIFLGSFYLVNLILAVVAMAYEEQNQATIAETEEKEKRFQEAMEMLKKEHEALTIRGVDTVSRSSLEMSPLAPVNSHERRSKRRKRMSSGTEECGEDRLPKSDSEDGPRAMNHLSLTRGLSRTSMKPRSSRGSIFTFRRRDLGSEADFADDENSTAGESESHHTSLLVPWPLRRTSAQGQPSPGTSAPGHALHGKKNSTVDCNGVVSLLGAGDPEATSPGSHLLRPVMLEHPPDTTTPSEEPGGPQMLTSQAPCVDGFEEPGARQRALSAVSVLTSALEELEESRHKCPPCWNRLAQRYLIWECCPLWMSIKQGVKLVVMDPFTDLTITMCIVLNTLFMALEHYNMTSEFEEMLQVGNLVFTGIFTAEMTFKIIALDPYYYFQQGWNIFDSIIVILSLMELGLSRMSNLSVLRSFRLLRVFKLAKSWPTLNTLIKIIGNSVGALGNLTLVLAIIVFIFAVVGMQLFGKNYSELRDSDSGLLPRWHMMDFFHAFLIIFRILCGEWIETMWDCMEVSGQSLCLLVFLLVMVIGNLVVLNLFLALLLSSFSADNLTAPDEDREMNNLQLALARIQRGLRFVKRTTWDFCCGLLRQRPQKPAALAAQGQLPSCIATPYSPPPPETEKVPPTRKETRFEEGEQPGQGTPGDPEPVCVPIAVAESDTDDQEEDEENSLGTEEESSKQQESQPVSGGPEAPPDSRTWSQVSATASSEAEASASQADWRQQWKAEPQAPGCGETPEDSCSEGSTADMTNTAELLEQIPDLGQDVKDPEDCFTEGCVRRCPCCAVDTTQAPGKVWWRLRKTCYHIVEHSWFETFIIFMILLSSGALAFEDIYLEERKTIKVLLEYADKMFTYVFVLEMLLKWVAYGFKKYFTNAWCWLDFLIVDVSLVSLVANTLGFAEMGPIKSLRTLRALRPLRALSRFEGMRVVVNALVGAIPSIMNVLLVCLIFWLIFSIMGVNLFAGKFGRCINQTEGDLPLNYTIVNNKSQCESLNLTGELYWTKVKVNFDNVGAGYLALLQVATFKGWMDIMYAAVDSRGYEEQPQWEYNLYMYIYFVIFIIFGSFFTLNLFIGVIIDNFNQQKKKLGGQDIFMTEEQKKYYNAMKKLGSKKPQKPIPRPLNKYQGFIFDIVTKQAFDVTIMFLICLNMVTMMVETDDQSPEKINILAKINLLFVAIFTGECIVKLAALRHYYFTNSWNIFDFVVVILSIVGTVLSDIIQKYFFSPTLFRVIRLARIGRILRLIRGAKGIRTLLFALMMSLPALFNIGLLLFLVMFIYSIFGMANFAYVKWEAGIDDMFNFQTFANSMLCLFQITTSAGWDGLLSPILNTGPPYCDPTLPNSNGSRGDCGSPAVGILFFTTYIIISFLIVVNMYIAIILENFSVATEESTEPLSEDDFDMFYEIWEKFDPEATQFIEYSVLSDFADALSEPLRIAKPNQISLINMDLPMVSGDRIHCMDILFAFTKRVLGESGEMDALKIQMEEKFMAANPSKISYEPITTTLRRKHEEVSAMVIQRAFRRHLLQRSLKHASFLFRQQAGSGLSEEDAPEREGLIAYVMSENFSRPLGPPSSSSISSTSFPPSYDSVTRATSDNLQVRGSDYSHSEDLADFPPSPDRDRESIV
Cytochrome P450 2C9, sequence (P11712 whole entry): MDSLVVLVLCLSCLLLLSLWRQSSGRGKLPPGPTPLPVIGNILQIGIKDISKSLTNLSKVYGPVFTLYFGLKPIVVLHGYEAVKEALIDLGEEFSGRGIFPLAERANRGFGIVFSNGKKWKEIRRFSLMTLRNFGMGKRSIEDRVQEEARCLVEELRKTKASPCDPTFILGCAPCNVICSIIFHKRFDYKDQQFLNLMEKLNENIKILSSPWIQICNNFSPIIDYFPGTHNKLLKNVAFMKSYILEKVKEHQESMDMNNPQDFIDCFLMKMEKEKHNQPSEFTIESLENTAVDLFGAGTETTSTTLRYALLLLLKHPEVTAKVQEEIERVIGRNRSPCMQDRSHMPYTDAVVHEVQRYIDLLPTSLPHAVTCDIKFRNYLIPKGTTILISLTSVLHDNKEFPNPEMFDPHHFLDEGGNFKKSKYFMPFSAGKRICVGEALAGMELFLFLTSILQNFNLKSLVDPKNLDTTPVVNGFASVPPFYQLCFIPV

SMILES	IC50 [1]	IC50 [2]	IC50 [3]	IC50 (Epoxide hydrolase 1)	IC50 (Cytochrome P450 2C9)	IC50 (Cytochrome P450 2D6)	IC50 (Cytochrome P450 3A4)	IC50 [4]	IC50 [5]	IC50 (L-type calcium channel)	IC50 (CYP2D6)
O=C(O)CCC1(c2ccccc2C(F)(F)F)CCCN(C(=O)Nc2ccc(Cl)cc2)C1 (stereo not drawn)	0.016 µM	0.07 µM	< 0.001 µM	> 100 µM	> 10 µM	> 10 µM	> 10 µM	> 30 µM	> 10 µM	> 30 µM	
CC1(c2ccccc2)CCCN(C(=O)NCCc2ccc3nc[nH]c3c2)C1 (stereo not drawn)	0.029 µM	0.026 µM	0.013 µM	> 100 µM	< 10 µM		> 10 µM	13 µM			< 10 µM
CNC(=O)CCC1(c2ccccc2)CCCN(C(=O)Nc2ccc(Cl)cc2)C1 (stereo not drawn)		0.032 µM	< 0.001 µM	> 100 µM	10 µM	> 10 µM	10 µM	8 µM	> 10 µM	4 µM	
O=C(O)CCC1(c2ccc(C(F)(F)F)cc2)CCCN(C(=O)Nc2ccc(Cl)cc2)C1 (stereo not drawn)	0.005 µM	0.12 µM	< 0.001 µM	> 100 µM	> 10 µM	> 10 µM	> 10 µM	> 30 µM	> 10 µM	> 30 µM	
O=C(O)CC1(c2ccccc2)CCCN(C(=O)Nc2ccc(Cl)cc2)C1 (stereo not drawn)	0.052 µM	0.398 µM	0.038 µM	> 100 µM	> 10 µM	> 10 µM	> 10 µM	> 30 µM	> 10 µM	> 30 µM	
O=C(Nc1ccc(Cl)cc1)N1CCCC(CCO)(c2ccccc2)C1 (stereo not drawn)	0.001 µM	0.015 µM	< 0.001 µM	> 100 µM	< 10 µM	10 µM	> 10 µM	0.07 µM	> 10 µM	0.9 µM	
CC1(c2ccccc2)CCCN(C(=O)N[C@H]2C[C@@H]2c2ccccc2)C1 (stereo partly drawn)	0.001 µM	0.004 µM	< 0.001 µM	> 100 µM	< 10 µM		< 10 µM	26 µM	> 10 µM	10 µM	
CC1(c2ccccc2)CCCN(C(=O)NCCc2ccc(Cl)cc2)C1 (stereo not drawn)	0.001 µM	0.005 µM		54 µM	> 10 µM		< 10 µM	9 µM		2 µM	< 10 µM
O=C(CCC1(c2ccccc2)CCCN(C(=O)Nc2ccc(Cl)cc2)C1)N1CCOCC1 (stereo not drawn)	0.008 µM	0.1 µM	< 0.001 µM		> 10 µM	> 10 µM	> 10 µM	29 µM	> 10 µM	26 µM	
O=C(Nc1ccc(Cl)cc1)N1CCCC(CCCO)(c2ccccc2)C1 (stereo not drawn)	0.0013 µM	0.01 µM	< 0.001 µM	> 100 µM	< 10 µM	> 10 µM	< 10 µM	6 µM	> 10 µM	5 µM	
